# Screening results as filed in PubChem.
# Shown are actives, neighbours in structure and some others; about 3.8% of the full set was active somewhere.
# KCNQ1 pot = human KCNQ1 channel potentiation or activation; P51787; CHO-K1 KCNQ1, thallium flux FluxOR fluorescence; hits give high values; B-score at 10 µM; 0.35% of 310,000 active; AID 2648;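 active = fluorescence ratio B-score, a plate-corrected score, at least three library SD, with initial intensity B-score within 5 SD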
#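 System: CHO-K1 cells stably expressing KCNQ1 / Medium: assay buffer for compound exposure, DMSO matched across wells / Reagent: thallium- and potassium-containing depolarizing buffer / Compound: one concentration, matched DMSO / Incubation: 20 min compound pretreatment at room temperature / Measured by: kinetic FluxOR fluorescence, 10 s baseline plus 110 s post-stimulus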
# KCNQ1 inh = human KCNQ1 channel inhibition; CHO-K1 KCNQ1, FluxOR thallium flux fluorescence; hits give high values; AID 2642; 1.3% of 310,000 active; B-score at 10 µM; P51787;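 active = compounds whose thallium flux B-score, printed positive for inhibition, exceeds three library SD while starting fluorescence stays within three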;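 note: channel opened by potassium depolarization with thallium stimulus after 20 min compound exposure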
# hERG protect = compounds protecting human hERG from proarrhythmic drug block | 0.51% of 310,000 active | CHO-hERG, FluxOR thallium flux, dofetilide IC70 present | activation (rescue from dofetilide block), less the hit threshold, % at 10 µM;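 active = activation above the mean of controls blocked by dofetilide plus 5 SD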;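 note: thallium influx through hERG after potassium depolarization seen as dye fluorescence rise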
# KCNK3 block = human KCNK3 channel inhibition, primary screen | O14649 | 0.84% of 340,000 active | B-score at 10 µM | AID 602410 | CHO-KCNK3 thallium flux, FluxOR fluorescence; hits give low values;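 active = B-score under library mean minus 4 SD, starting fluorescence ratio at most library mean plus 5 SD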;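 note: more negative B-score means stronger inhibition of thallium flux through KCNK3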
# Kir21 block = blocks the mouse Kir2.1 inward-rectifier potassium channel. HEK293-Kir2.1, FluxOR thallium flux fluorescence; hits give low values. B-score at 10 µM. 0.85% of 310,000 active;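 active = fluorescence ratio B-score at or below minus 3 SD of library scores, with starting-brightness B-score within 2 SD, cut at about -4.2 in these data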;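 note: channel flux triggered by added potassium and thallium sulfate stimulus; B-score of peak minus minimum fluorescence over baseline after thallium stimulus; more negative B-score means stronger Kir2.1 block with less thallium influx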
# KCNK9 block = inhibitors of human KCNK9 two-pore domain potassium channel; Q9NPC2; HEK293 KCNK9, FluxOR thallium flux fluorescence; hits give low values; B-score at 10 µM; 1.2% of 310,000 active; AID 488922;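 active = ratio B-score over 3 SD below the library mean, with starting fluorescence within 5 SD of its mean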;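 note: negative B-score means less thallium flux so channel inhibition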
# Target sequence (Q9NPC2 whole entry, looked up, the tested form may be a part): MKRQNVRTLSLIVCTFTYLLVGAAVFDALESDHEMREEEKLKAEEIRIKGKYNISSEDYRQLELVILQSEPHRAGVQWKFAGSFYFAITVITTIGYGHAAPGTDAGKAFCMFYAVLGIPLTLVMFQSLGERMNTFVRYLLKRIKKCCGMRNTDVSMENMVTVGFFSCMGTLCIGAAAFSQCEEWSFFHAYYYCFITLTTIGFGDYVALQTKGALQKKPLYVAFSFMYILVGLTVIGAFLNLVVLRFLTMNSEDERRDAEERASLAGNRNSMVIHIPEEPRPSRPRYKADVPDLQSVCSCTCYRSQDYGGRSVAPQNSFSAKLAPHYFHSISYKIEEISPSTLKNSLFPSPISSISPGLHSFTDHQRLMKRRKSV
# An asterisk follows results filed as active; i = inactive; x = not tested or not shown.
SMILES,KCNQ1 pot,KCNQ1 inh,hERG protect,KCNK3 block,Kir21 block,KCNK9 block
N#Cc1c(/N=C/c2cc3ccccc3s2)sc2c1CCC2,i,i,-7,i,0.01,i
CC(C)CN(C(=O)COC(=O)CNC(=O)c1ccccc1)c1c(N)n(Cc2ccccc2)c(=O)[nH]c1=O,i,i,-12,i,0.01,i
COc1ccc(C(=O)NC(=S)N(C)Cc2ccccc2)cc1Br,i,i,-6,i,1,i
Cc1noc(C)c1COc1cccc(C(=O)Nc2ccc(Br)cc2F)c1,x,x,x,-9.2*,x,x
Oc1ccc(/C=N/Nc2ccc(Cl)nn2)c(O)c1O,i,i,-9,i,-0.76,i
O=C(Oc1ccc(Br)cc1C(=S)N1CCOCC1)c1ccccc1,i,i,-6,i,0.97,-8*
C[C@H]1CC[C@H]2C(=O)N3[C@H](c4ccccc4Br)[C@@H](C)CC[C@H]3C(=O)N2[C@@H]1c1ccccc1Br,i,i,-10,x,-0.12,-9.6*
Cc1cc(=O)c2cc3nc(-c4cccnc4)oc3c(Br)c2o1,i,i,1,x,-0.17,i
O=C(NC(Cc1ccccc1)C(=O)O)/C(=C/c1ccco1)NC(=O)c1cccc([N+](=O)[O-])c1 (stereo not drawn),i,i,53*,i,0.55,i
COC(=O)c1[nH]c2ccc(C)cc2c1NS(=O)(=O)c1ccc(F)cc1,i,i,-14,i,-5.3*,i
COc1ccc(-[n+]2c(C)cc(/C=C3\Sc4ccccc4N3C)cc2C)cc1,i,23*,-46,i,-14,i
CCOc1ccccc1Cn1c(=O)oc2ccc(C)cc21,x,x,x,i,x,x
Cc1ccc(CSCc2ccc(C(=O)NC3CC3)o2)cc1,i,i,-3,i,1,i
COc1ccc(COc2cc(-c3cccc(OC)c3)nc3ccc(NC(=O)c4cccnc4)cc23)cc1,i,6*,-33,i,1.6,i
O=C(Nc1cc([N+](=O)[O-])ccc1Cl)c1ccc2c(c1)OCO2,i,i,-3,i,0.75,i
c1coc(C2=NC(c3ccco3)C(c3ccco3)N2)c1 (stereo not drawn),x,x,x,i,x,x
CC(C)CN1C(=S)SC(C)(C)C1n1oc(=O)n(-c2ccc(Cl)cc2)c1=O (stereo not drawn),i,15*,-10,-11*,-1.8,i
O=C(NC1CCCCC1)c1cc(C2CC2)nn1-c1ccccc1,x,x,x,i,x,x
Cn1c(SCC(=O)NNC(=O)c2ccccc2Br)nnc1C(F)(F)F,x,x,x,i,x,x
CC1(C)Cc2c(C#N)c(NC3CCCCC3)nc(-c3ccco3)c2CO1,i,6*,-22,i,-1.4,i
CCCCC(Nc1ncnc2ccccc12)C(=O)O (stereo not drawn),16*,i,-10,i,2,i
CC1CC2=C(NC(=S)NC2c2cccc(F)c2)/C(=C/c2cccc(F)c2)C1 (stereo not drawn),i,i,-16,i,0.08,i
CCn1c(SCc2ccc(C#N)cc2)nnc1-c1cccc(Cl)c1,i,i,-11,i,-4.6*,i
Cn1nc(-c2ccccc2)c(CSc2ccccc2Cl)c1Cl,i,i,-4,i,-0.04,-7.6*
c1ccc2oc(-c3[nH]ncc3CN3CCSCC3)cc2c1,i,i,-17,i,-0.8,i
SMILES,KCNQ1 pot,KCNQ1 inh,hERG protect,KCNK3 block,Kir21 block,KCNK9 block
OC(CNCc1ccc(F)cc1)(c1ccccc1)c1ccc(F)cc1 (stereo not drawn),i,i,-9,i,-6.5*,i
O=C(NC(=S)Nc1ccc(N2CCOCC2)c(Cl)c1)C(c1ccccc1)c1ccccc1,i,6*,-6,i,0.72,i
CCCCOP(=O)(OCCCC)C(Nc1ccc(C(=O)OCC)cc1)c1ccncc1 (stereo not drawn),i,6*,-11,i,0.29,i
COc1ccc(NC(=O)N2CCN(c3cccc(C(F)(F)F)c3)CC2)cc1OC,i,i,-11,i,-1.4,i
COc1cc(OC)c(OC)cc1CN1CCN(Cc2ccc(SC)cc2)CC1,i,i,-6,i,-5.5*,i
Cc1ccc(-n2ncc3c2CCCC3NC(=O)c2csnn2)cc1C (stereo not drawn),i,i,19*,i,0.85,i
Cc1ccc(C(=O)Nc2nc(-c3ccco3)c(-c3ccco3)s2)o1,x,x,x,-11*,x,x
COCC1CCN(Cc2nc(COc3ccccc3)no2)C1 (stereo not drawn),i,i,-11,i,-0.45,i
Cc1cc2c(=Cc3ccc(N(C)C)cc3)c3ccccc3n2[n+]1C,x,x,x,-10*,x,x
CCN(CC)c1nc(OCCNC(=O)Nc2ccccc2)nc(N(CC)CC)n1,i,10*,-11,i,-5.3*,-7.9*
Cc1ccccc1CC(=O)NC1CCN(Cc2ccccc2)CC1,i,i,8.2*,i,0.44,i
COCCCNC(=O)/C(C#N)=c1\s/c(=C\c2ccccc2OC(F)F)c(=O)n1CCCOC,i,i,-6,i,-1.1,i
CCCC1CC(C)(c2csc(Nc3ccc(OCC)cc3)n2)OC1=O (stereo not drawn),i,i,-2,i,-2.3,-7.7*
Cc1nnc(N/N=C/c2cc([N+](=O)[O-])c(N3CCC(C)CC3)cc2N2CCC(C)CC2)n1N,i,10*,-14,i,0.69,i
Cc1csc2c(N3CCCCC3)ncnc12,i,i,8.6*,i,0.44,i
CN(C)S(=O)(=O)c1ccc(C(=O)NN2C(=O)NC3(CCCCC3)C2=O)cc1,x,x,x,i,x,x
O=C(CN1CCN(S(=O)(=O)N2CCOCC2)CC1)Nc1ccc(Cl)c(Cl)c1,i,i,-2,i,0.35,i
O=C1C=CC(=O)c2c(O)c(N3CCN(CCO)CC3)c(Cl)c(O)c21,x,x,x,-11*,x,x
N#CC1=C(N)NC(SCC(=O)Nc2ccc(Br)cc2)=C(C#N)C12CCCCC2,i,9*,-14,i,2.1,i
O=S(=O)(NC(=S)NC1CCCCC1)c1ccc(Cl)cc1,i,i,5.5*,i,0.47,i
CC(C)Cn1c(=O)c(C(=O)Nc2ccncc2)c(O)c2ccccc21,i,8*,-17,i,0.91,i
COCCCn1cc(C(=O)c2cc(OC)ccc2OCC(=O)Nc2cc(C)on2)cc(C#N)c1=O,i,i,-5,i,0.21,i
CCc1ccc(OCCOCC(O)CN2CCN(Cc3ccc(Cl)cc3)CC2)cc1 (stereo not drawn),i,i,-14,i,-9.1*,i
CN1CC=C2C(C#N)=C(N)C(C#N)(C#N)[C@H](c3cccc(Cl)c3)C2C1 (stereo partly drawn),i,8*,-11,i,-3.3,i
CCN(CC)S(=O)(=O)c1cccc(C(=O)NC(C(=O)NC2=NCCS2)C(C)C)c1 (stereo not drawn),i,i,-6,i,-1.1,i
